According to ChEMBL document CHEMBL3779810, “Potent, Selective, and Orally Bioavailable Inhibitors of VPS34 Provide Chemical Tools to Modulate Autophagy in Vivo” (ACS Med Chem Lett, 2016):
Active and inactive are the calls of the source. The calls are words filed in the database; no cut-off is given here.

Tests used:
[1] = target: T1, Phosphatidylinositol 3-kinase catalytic subunit type 3 (Homo sapiens, UniProt Q8NEB9); assay: Inhibition of recombinant human VPS34 using L-alpha-phosphatidylinositol as substrate incubated for 10 mins by luminescence based ATP detection assay
T1 sequence (Q8NEB9 whole entry): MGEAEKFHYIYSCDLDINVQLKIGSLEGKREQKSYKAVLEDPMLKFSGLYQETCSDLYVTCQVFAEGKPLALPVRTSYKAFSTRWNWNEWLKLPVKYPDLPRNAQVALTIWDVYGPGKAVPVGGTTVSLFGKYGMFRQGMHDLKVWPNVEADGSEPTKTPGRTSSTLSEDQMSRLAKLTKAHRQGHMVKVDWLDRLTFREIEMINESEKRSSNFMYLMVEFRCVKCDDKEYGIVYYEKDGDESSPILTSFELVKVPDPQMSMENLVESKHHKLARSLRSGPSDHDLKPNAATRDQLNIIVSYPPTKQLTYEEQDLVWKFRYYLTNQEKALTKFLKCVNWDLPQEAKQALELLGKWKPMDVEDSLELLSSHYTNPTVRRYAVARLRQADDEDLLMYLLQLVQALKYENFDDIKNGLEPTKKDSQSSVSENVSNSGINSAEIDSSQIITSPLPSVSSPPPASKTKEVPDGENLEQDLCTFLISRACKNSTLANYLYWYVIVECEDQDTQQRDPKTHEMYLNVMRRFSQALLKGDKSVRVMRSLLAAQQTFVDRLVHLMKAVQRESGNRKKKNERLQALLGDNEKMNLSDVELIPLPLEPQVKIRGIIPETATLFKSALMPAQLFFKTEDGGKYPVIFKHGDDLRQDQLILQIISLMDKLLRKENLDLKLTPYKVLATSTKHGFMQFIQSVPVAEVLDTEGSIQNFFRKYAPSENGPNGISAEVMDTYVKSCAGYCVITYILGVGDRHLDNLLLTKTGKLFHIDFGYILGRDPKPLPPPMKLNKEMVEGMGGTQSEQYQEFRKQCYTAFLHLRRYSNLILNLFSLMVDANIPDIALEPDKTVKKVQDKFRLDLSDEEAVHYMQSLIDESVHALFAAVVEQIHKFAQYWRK
Method in brief: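 VPS34 biochemical IC50 was measured with a luminescence-based ATP detection read-out.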

[2] = target: T2, Phosphatidylinositol 4,5-bisphosphate 3-kinase catalytic subunit delta isoform (Homo sapiens, UniProt O00329); assay: Inhibition of PI3Kdelta (unknown origin)
T2 sequence (O00329 whole entry): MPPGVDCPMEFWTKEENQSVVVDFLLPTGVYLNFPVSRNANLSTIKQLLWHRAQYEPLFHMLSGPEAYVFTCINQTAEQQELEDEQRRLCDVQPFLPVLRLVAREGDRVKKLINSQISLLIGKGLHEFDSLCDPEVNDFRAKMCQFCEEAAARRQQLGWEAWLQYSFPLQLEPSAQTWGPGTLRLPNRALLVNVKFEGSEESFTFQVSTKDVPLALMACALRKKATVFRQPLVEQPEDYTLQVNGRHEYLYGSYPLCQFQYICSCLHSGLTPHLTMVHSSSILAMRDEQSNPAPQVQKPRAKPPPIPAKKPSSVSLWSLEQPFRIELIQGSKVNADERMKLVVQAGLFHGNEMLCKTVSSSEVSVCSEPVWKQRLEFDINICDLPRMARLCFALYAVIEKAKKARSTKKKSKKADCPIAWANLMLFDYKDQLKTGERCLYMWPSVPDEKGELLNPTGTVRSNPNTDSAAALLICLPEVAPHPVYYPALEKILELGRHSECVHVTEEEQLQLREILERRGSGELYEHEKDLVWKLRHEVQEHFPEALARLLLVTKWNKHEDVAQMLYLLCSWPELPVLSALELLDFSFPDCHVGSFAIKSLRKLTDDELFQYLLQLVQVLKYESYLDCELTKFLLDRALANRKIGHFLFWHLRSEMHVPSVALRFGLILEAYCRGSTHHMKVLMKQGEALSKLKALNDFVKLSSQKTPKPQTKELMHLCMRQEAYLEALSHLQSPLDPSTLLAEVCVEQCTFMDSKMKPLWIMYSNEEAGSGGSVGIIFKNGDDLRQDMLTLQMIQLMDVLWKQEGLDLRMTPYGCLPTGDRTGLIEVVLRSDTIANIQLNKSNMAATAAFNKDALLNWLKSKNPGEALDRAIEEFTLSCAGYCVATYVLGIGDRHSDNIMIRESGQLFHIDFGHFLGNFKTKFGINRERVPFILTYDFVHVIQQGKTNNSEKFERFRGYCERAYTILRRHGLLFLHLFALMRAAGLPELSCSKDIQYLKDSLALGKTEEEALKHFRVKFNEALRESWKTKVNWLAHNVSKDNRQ

[3] = Intrinsic clearance in mouse liver microsomes by LC-MS/MS analysis; format: ADME; conditions: read-out: CLH
[4] = target: Phosphatidylinositol 4,5-bisphosphate 3-kinase catalytic subunit beta isoform (Homo sapiens, UniProt P42338); assay: Inhibition of PI3Kbeta (unknown origin)
Chain of Phosphatidylinositol 4,5-bisphosphate 3-kinase catalytic subunit beta isoform (P42338 whole entry, canonical isoform): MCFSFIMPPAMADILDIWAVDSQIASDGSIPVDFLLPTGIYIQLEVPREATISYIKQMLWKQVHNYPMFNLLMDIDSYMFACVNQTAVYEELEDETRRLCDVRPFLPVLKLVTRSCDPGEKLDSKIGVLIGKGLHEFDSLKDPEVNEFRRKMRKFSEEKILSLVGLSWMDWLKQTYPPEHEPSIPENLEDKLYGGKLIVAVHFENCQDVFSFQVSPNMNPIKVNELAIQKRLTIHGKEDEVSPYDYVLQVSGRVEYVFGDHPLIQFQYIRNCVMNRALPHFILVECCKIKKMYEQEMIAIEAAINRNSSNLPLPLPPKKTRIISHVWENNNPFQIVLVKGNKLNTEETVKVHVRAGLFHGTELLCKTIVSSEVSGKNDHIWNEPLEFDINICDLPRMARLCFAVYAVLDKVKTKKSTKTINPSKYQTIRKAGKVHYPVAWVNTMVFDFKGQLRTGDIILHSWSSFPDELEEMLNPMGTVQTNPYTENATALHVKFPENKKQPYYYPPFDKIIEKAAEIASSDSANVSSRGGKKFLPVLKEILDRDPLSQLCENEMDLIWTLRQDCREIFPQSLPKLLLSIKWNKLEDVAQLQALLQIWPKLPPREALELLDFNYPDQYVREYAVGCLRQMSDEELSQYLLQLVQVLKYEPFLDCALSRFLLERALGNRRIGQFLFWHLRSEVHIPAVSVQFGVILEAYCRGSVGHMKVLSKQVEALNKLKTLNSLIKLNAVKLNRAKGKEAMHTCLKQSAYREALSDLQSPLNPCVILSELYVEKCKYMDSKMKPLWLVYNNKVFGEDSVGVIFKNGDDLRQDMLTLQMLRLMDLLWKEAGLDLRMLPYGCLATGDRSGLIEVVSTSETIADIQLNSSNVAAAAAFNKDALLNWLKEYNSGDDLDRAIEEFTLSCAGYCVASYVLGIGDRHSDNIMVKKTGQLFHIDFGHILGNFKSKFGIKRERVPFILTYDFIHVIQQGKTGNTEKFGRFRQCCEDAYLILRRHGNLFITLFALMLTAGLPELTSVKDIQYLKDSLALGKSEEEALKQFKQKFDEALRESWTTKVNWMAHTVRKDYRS

[5] = target: T1, Phosphatidylinositol 3-kinase catalytic subunit type 3; assay: Inhibition of VPS34 in human U2OS cells incubated for 2 hrs by GFP-FYVE reporter gene assay; format: cell-based
[6] = target: Phosphatidylinositol 4,5-bisphosphate 3-kinase catalytic subunit gamma isoform (Homo sapiens, UniProt P48736); assay: Inhibition of PI3Kgamma (unknown origin)
Chain of Phosphatidylinositol 4,5-bisphosphate 3-kinase catalytic subunit gamma isoform (P48736 whole entry, canonical isoform): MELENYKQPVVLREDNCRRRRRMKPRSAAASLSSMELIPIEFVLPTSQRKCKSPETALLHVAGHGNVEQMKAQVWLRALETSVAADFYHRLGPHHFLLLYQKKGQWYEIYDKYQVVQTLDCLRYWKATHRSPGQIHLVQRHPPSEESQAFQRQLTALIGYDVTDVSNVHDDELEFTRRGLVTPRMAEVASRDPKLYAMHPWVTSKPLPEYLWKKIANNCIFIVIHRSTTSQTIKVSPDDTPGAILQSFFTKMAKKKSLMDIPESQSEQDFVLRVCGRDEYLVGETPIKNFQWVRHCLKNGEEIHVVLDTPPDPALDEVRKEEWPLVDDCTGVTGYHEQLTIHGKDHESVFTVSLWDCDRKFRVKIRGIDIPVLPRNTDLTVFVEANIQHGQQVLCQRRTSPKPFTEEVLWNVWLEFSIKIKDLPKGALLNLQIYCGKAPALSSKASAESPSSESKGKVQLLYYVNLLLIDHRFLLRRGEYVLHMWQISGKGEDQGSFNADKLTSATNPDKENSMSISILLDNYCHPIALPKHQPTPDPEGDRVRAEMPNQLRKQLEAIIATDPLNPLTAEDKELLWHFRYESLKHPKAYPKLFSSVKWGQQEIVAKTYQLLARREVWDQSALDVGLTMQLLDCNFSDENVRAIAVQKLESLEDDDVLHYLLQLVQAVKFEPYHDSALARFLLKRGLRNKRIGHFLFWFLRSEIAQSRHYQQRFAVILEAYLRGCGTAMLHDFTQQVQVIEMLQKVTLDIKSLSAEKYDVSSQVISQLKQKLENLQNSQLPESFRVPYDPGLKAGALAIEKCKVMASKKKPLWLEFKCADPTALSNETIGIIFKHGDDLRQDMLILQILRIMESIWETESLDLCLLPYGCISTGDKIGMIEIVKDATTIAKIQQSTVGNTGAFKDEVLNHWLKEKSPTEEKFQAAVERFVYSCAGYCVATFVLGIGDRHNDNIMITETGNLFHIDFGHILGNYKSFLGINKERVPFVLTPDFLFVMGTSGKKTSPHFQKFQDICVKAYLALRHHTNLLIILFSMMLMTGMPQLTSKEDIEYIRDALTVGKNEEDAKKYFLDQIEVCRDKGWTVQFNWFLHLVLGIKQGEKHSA

[7] = target: Phosphatidylinositol 4,5-bisphosphate 3-kinase catalytic subunit alpha isoform (Homo sapiens, UniProt P42336); assay: Inhibition of PI3Kalpha (unknown origin)
Chain of Phosphatidylinositol 4,5-bisphosphate 3-kinase catalytic subunit alpha isoform (P42336 whole entry, canonical isoform): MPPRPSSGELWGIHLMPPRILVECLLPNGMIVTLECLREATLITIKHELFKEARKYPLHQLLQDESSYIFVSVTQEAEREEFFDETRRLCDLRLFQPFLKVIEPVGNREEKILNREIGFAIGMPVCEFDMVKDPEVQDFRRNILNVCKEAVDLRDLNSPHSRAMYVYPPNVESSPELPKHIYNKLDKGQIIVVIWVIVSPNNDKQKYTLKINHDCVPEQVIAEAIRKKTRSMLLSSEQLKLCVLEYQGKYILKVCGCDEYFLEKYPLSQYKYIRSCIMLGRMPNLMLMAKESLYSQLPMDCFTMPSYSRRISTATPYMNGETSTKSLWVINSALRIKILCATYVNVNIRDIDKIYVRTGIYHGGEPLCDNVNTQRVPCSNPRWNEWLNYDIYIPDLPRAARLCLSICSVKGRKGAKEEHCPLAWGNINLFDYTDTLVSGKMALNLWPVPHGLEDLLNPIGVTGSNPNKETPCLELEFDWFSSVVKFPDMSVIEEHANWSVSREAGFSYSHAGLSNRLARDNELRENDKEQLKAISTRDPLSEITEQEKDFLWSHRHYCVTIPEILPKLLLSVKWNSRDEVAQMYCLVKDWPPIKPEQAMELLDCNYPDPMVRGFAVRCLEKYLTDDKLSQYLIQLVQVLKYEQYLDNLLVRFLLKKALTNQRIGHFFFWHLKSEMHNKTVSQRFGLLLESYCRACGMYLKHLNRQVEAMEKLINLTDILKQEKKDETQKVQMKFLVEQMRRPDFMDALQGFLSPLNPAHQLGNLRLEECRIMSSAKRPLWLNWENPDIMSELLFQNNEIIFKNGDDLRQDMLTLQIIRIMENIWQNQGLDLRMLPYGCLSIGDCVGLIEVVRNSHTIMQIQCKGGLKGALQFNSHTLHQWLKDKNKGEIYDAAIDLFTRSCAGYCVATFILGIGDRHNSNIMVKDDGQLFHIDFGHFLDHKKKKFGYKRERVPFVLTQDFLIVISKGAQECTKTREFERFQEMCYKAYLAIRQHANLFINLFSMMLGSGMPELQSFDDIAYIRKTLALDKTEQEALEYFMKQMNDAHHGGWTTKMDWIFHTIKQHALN

[8] = target: T1, Phosphatidylinositol 3-kinase catalytic subunit type 3; assay: Inhibition of VPS34 in human DLD1 cells assessed as prevention of FTH1 protein degradation at 1 to 10 uM incubated for 24 hrs by Western blot analysis; format: cell-based; conditions: DLD-1
[9] = Clearance in C57BL/6 mouse at 2 mg/kg, iv; format: ADME, organism-based; conditions: in vivo
Method in brief: (§1)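 Pharmacokinetics in C57BL/6 mice after a single dose, either intravenous at 2 mg/kg or oral at 10 mg/kg. Mean parameters reported: AUCinf, CL, Vdss, t1/2, Tmax, Cmax and F. Clearance was also expressed as a percentage of hepatic blood flow.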

Homo sapiens [10] = species on record: Homo sapiens; assay: Selectivity ratio of IC50 for TAK1 (unknown origin) to recombinant human VPS34
[11] = Half life in C57BL/6 mouse at 2 mg/kg, iv; format: ADME, organism-based; conditions: in vivo; method in brief: as §1
[12] = target: T1, Phosphatidylinositol 3-kinase catalytic subunit type 3; assay: Inhibition of VPS34 in human DLD1 cells assessed as prevention of NBR1 protein degradation at 1 to 10 uM incubated for 24 hrs by Western blot analysis; format: cell-based; conditions: DLD-1
[13] = Volume of distribution at steady state in C57BL/6 mouse at 2 mg/kg, iv; format: ADME, organism-based; conditions: in vivo, read-out: Vdss; method in brief: as §1
Homo sapiens [14] = species on record: Homo sapiens; assay: Selectivity ratio of IC50 for PI3Kgamma (unknown origin) to recombinant human VPS34
[15] = target: T1, Phosphatidylinositol 3-kinase catalytic subunit type 3; assay: Inhibition of VPS34 in human DLD1 cells assessed as increase in LC3-1 protein expression at 1 to 10 uM incubated for 24 hrs by Western blot analysis; format: cell-based; conditions: DLD-1
[16] = target: T1, Phosphatidylinositol 3-kinase catalytic subunit type 3; assay: Inhibition of VPS34 in human DLD1 cells assessed as increase in LC3-2 protein expression at 1 to 10 uM incubated for 24 hrs by Western blot analysis; format: cell-based; conditions: DLD-1
Mus musculus [17] = assay: Systemic clearance in C57BL/6 mouse at 10 mg/kg, po relative to hepatic blood flow; format: ADME, organism-based, Liver; conditions: in vivo; method in brief: as §1
[18] = Tmax in C57BL/6 mouse at 10 mg/kg, po; format: ADME, organism-based; conditions: in vivo; method in brief: as §1
Homo sapiens [19] = species on record: Homo sapiens; assay: Selectivity ratio of IC50 for PI3Kalpha (unknown origin) to recombinant human VPS34
Homo sapiens [20] = species on record: Homo sapiens; assay: Selectivity ratio of IC50 for PI3Kdelta (unknown origin) to recombinant human VPS34
[21] = Cmax in C57BL/6 mouse at 10 mg/kg, po; format: ADME, organism-based; set-up: dose 10 mg/kg, route oral; conditions: in vivo; method in brief: as §1
[22] = AUC (0 to infinity) in C57BL/6 mouse at 10 mg/kg, po; format: ADME, organism-based; set-up: dose 10 mg/kg, route oral, time infinity; conditions: in vivo; method in brief: as §1
[23] = AUC (0 to infinity) in C57BL/6 mouse at 2 mg/kg, iv; format: ADME, organism-based; set-up: dose 2 mg/kg, route intravenous, time infinity; conditions: in vivo; method in brief: as §1
[24] = Oral bioavailability in C57BL/6 mouse at 10 mg/kg; format: ADME, organism-based; conditions: in vivo; method in brief: as §1
RKO = assay: Antitumor activity against human RKO cells xenografted in athymic nude mouse assessed as reduction in tumor volume at 50 mg/kg, po bid for 7 days; format: functional, organism-based
Mus musculus [25] = assay: Inhibition of autophagy in athymic nude mouse xenografted with human RKO cells assessed as accumulation of LC3-2 protein at 50 mg/kg, po bid for 7 days by SDS-PAGE analysis; format: functional, organism-based; conditions: TDE = time-dependent effect
Method in brief: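 Nude mice bearing RKO colon cancer tumors were dosed orally at 50 mg/kg twice daily (BID) for 7 days. LC3-II in tumor samples was followed over time by immunoblot, one lane per individual mouse.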

[26] = Systemic clearance in C57BL/6 mouse at 10 mg/kg, po; format: ADME, organism-based; conditions: in vivo; method in brief: as §1
Homo sapiens [27] = species on record: Homo sapiens; assay: Selectivity ratio of IC50 for PI3Kbeta (unknown origin) to recombinant human VPS34
[28] = target: T1, Phosphatidylinositol 3-kinase catalytic subunit type 3; assay: Inhibition of VPS34 in human DLD1 cells assessed as prevention of NCOA4 protein degradation at 1 to 10 uM incubated for 24 hrs by Western blot analysis; format: cell-based; conditions: DLD-1
[29] = target: T1, Phosphatidylinositol 3-kinase catalytic subunit type 3; assay: Inhibition of VPS34 in human DLD1 cells assessed as prevention of p62 degradation at 1 to 10 uM incubated for 24 hrs by Western blot analysis; format: cell-based; conditions: DLD-1
[30] = target: T1, Phosphatidylinositol 3-kinase catalytic subunit type 3; assay: Inhibition of VPS34 in human DLD1 cells assessed as prevention of NDP52 protein degradation at 1 to 10 uM incubated for 24 hrs by Western blot analysis; format: cell-based; conditions: DLD-1
[31] = target: Phosphatidylinositol 4-kinase beta (Homo sapiens, UniProt Q9UBF8); assay: Inhibition of PI4Kbeta (unknown origin)
Chain of Phosphatidylinositol 4-kinase beta (Q9UBF8 whole entry): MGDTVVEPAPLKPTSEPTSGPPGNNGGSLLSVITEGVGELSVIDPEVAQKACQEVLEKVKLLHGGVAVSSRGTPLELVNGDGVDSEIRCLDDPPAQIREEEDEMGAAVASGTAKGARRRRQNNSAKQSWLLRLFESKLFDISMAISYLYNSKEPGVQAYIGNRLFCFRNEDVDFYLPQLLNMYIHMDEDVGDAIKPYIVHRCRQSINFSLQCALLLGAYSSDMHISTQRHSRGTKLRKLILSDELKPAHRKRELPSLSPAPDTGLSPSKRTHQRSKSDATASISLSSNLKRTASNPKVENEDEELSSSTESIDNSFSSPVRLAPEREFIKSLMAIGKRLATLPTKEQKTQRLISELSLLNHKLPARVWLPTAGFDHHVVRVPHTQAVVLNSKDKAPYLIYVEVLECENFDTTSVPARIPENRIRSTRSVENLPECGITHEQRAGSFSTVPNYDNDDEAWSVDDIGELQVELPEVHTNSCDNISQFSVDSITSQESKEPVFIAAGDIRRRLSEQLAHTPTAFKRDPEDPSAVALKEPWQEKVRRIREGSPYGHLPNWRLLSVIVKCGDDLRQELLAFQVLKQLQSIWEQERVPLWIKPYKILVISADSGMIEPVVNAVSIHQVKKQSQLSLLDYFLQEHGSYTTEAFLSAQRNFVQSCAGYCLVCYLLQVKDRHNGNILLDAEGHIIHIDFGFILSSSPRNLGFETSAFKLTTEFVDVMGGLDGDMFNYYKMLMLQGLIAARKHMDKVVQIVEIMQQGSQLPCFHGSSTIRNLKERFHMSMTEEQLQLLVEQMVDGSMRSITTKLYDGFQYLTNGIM

SMILES: CNc1ncc(-c2ccnc(Nc3cnc4ccccc4c3)n2)c(CC2CC2)n1
- IC50 [1]: 0.13 µM

SMILES: CNc1ncc(-c2ccnc(NC3CCCCC3)n2)c(CC2CC2)n1
- IC50 [1]: 3.4 µM

SMILES: c1ccc(CNc2ncc(-c3ccnc(Nc4ccncc4)n3)c(CC3CC3)n2)cc1
- IC50 [2]: 3.7 µM
- CLint scaled [3]: 74.8 mL/min/kg

SMILES: CNc1ncc(-c2ccnc(Nc3ccncc3)n2)c(CC2CC2)n1
- IC50 [4]: > 9.1 µM
- IC50 [2]: 2.9 µM
- CLint scaled [3]: 86.7 mL/min/kg
- IC50 [5]: 0.014 µM
- IC50 [6]: 1.9 µM
- IC50 [7]: 6.8 µM

SMILES: CC(C)(C)CNc1ncc(-c2ccnc(Nc3ccncc3)n2)c(CC2CC2)n1
- IC50 [2]: 0.5 µM
- CLint scaled [3]: 67 mL/min/kg

SMILES: CNc1ncc(-c2ccnc(N[C@H]3CC[C@H](N)CC3)n2)c(CC2CC2)n1
- IC50 [1]: 0.41 µM

SMILES: COc1ncc(-c2ccnc(Nc3ccncc3)n2)c(CC2CC2)n1
- IC50 [2]: 8.5 µM
- CLint scaled [3]: 84.7 mL/min/kg

SMILES: CNc1ncc(-c2ccnc(NCCCO)n2)c(CC2CC2)n1
- IC50 [1]: 6.3 µM

SMILES: c1cc(Nc2nccc(-c3cnc(NC4CCOCC4)nc3CC3CC3)n2)ccn1
- IC50 [2]: 4.2 µM
- IC50 [1]: 0.24 µM
- CLint scaled [3]: 65.8 mL/min/kg
- IC50 [5]: 0.27 µM

SMILES: CC(C)(O)CNc1ncc(-c2ccnc(Nc3ccncc3)n2)c(CC2CC2)n1
- inhibition [8]: Active
- clearance [9]: 30 mL/min/kg
- Ratio IC50 (Homo sapiens [10]): 10
- half-life [11]: 72 min
- inhibition [12]: Active
- Vd [13]: 1.5 L/kg
- IC50 [2]: 0.82 µM
- Ratio IC50 (Homo sapiens [14]): > 100
- inhibition [15]: Active
- inhibition [16]: Active
- CL (Mus musculus [17]): 33%
- Tmax [18]: 42 min
- Ratio IC50 (Homo sapiens [19]): > 100
- Ratio IC50 (Homo sapiens [20]): 40
- CLint scaled [3]: 63.2 mL/min/kg
- IC50 [5]: 0.025 µM
- Cmax [21]: 2990 nM
- AUC(0-inf) [22]: 6.73 µM·h
- AUC(0-inf) [23]: 2.85 µM·h
- bioavailability [24]: 47%
- Activity (RKO): inactive
- inhibition (Mus musculus [25]): tde
- CL/F [26]: 30 mL/min/kg
- Ratio IC50 (Homo sapiens [27]): > 100
- inhibition [28]: Active
- inhibition [29]: Active
- inhibition [30]: Active

SMILES: CNc1ncc(-c2ccnc(Nc3ccccc3)n2)c(CC2CC2)n1
- IC50 [1]: 0.29 µM

SMILES: CNc1ncc(-c2ccnc(N[C@H]3CC[C@H](O)CC3)n2)c(CC2CC2)n1
- IC50 [31]: 3.8 µM
- IC50 [4]: > 9.1 µM
- IC50 [2]: 7 µM
- CLint scaled [3]: 82.6 mL/min/kg
- IC50 [6]: 8.5 µM
- IC50 [7]: 6.2 µM

SMILES: c1cc(Nc2nccc(-c3cncnc3CC3CC3)n2)ccn1
- IC50 [2]: > 9.1 µM
- IC50 [1]: 0.21 µM
- CLint scaled [3]: 69.9 mL/min/kg
- IC50 [5]: 0.33 µM

SMILES: CC(C)(C)Nc1ncc(-c2ccnc(Nc3ccncc3)n2)c(CC2CC2)n1
- IC50 [2]: 0.74 µM
- CLint scaled [3]: 85.5 mL/min/kg

SMILES: Nc1ncc(-c2ccnc(Nc3ccncc3)n2)c(CC2CC2)n1
- inhibition [8]: Active
- inhibition [12]: Active
- CLint scaled [3]: 72.8 mL/min/kg
- inhibition [28]: Active
- inhibition [29]: Active
- inhibition [30]: Active
